Screens as filed in PubChem.
An excerpt weighted towards active compounds, which were near 4.1% of everything screened.
hERG protect: hERG (human) protection from proarrhythmic block; Q12809; CHO-hERG, FluxOR thallium flux, dofetilide IC70 present; activation (rescue from dofetilide block), less the hit threshold, % at 10 µM; 0.51% of 310,000 active; AID 1511;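 active = activation above the mean of controls blocked by dofetilide plus 5 SD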;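 also: thallium influx through hERG after potassium depolarization seen as dye fluorescence rise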
KCNK3 inh: human KCNK3 channel inhibition, primary screen. O14649. 0.84% of 340,000 active. B-score at 10 µM. CHO-KCNK3 thallium flux, FluxOR fluorescence; stronger effect = lower value;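 active = B-score under library mean minus 4 SD, starting fluorescence ratio at most library mean plus 5 SD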;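 also: more negative B-score means stronger inhibition of thallium flux through KCNK3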
KCC2 mod: modulators of human KCC2 chloride dependent transport; KCC2 cells, thallium flux FluoZin-2 fluorescence; B-score of Tl+ flux slope (higher = more flux/activation; lower = inhibition) at 10 µM; 2.2% of 190,000 active; Q9H2X9;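 active = thallium flux slope and its plate-corrected score both differing from the plate sample mean at a set confidence after two filtering rounds, in either direction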;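 also: slope of fluorescence scaled to starting intensity during 10 to 20 s after thallium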
KCNQ1 block: inhibitors of human KCNQ1 potassium channel; P51787; 1.3% of 310,000 active; CHO-K1 KCNQ1, FluxOR thallium flux fluorescence; stronger effect = higher value; B-score at 10 µM;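 active = compounds whose thallium flux B-score, printed positive for inhibition, exceeds three library SD while starting fluorescence stays within three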;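 also: channel opened by potassium depolarization with thallium stimulus after 20 min compound exposure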
KCNK9 inh: inhibitors of human KCNK9 two-pore domain potassium channel | Q9NPC2 | HEK293 KCNK9, FluxOR thallium flux fluorescence; stronger effect = lower value | B-score at 10 µM | 1.2% of 310,000 active;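 active = ratio B-score over 3 SD below the library mean, with starting fluorescence within 5 SD of its mean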;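 also: negative B-score means less thallium flux so channel inhibition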
KCNQ1 pot: human KCNQ1 channel potentiation or activation; 0.35% of 310,000 active; P51787; CHO-K1 KCNQ1, thallium flux FluxOR fluorescence; stronger effect = higher value; B-score at 10 µM;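 active = fluorescence ratio B-score, a plate-corrected score, at least three library SD, with initial intensity B-score within 5 SD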
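Assay system: stable KCNQ1 CHO-K1 line; medium: assay buffer, equal DMSO in all wells; timing: 90 min dye loading and 20 min compound exposure, both at room temperature; technique: kinetic FluxOR thallium fluorescence, 10-s 1-Hz baseline, 110-s post-stimulus read; read-out basis: B score of baseline-normalized fluorescence ratio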
Numbers without * were called inactive.

`Cc1nn2c(NCc3ccccn3)cc(C(C)C)nc2c1-c1ccccc1` gave hERG protect -7, KCNK3 inh inactive, KCC2 mod 0.1, KCNQ1 block inactive, KCNK9 inh inactive and KCNQ1 pot inactive.
`O=C(CN1CCC(NC(=O)c2ccccc2)CC1)NCc1ccccc1F` gave hERG protect -11, KCNK3 inh inactive, KCNQ1 block inactive, KCNK9 inh inactive and KCNQ1 pot inactive.
For OCCNc1ncnc2c1c(-c1ccccc1)c(-c1ccccc1)n2Cc1ccco1 the results were hERG protect -20, KCNK3 inh inactive, KCC2 mod -2.8, KCNQ1 block inactive, KCNK9 inh inactive and KCNQ1 pot inactive.
CC1=CC(=O)c2c(O)ccc(O)c2C1=O was read as KCC2 mod -5.1*.
Screening c1ccc(Cn2nnc3c(N4CCN(Cc5ccc6c(c5)OCO6)CC4)ncnc32)cc1 returned hERG protect -10, KCNK3 inh inactive, KCC2 mod 0.59, KCNQ1 block inactive, KCNK9 inh inactive and KCNQ1 pot inactive.
`CCCNC(=O)Cn1nc(C(F)(F)F)c2c1CCCC2` gave hERG protect -6, KCNK3 inh inactive, KCC2 mod -0.39, KCNQ1 block inactive, KCNK9 inh inactive and KCNQ1 pot inactive.
For Cc1cccc(OC(=O)n2c(=S)oc3cc(Cl)ccc32)c1 the results were KCNK3 inh inactive and KCC2 mod 4.7*.
For CCCCCCCc1n[nH]c(=S)n1Cc1ccccc1 the results were hERG protect -8, KCNK3 inh inactive, KCC2 mod 3.1, KCNQ1 block inactive, KCNK9 inh inactive and KCNQ1 pot inactive.
Screening O=C(COc1ccc(Br)cc1Br)NC(=S)N1CCCc2ccccc21 returned hERG protect 6.8*, KCNK3 inh inactive, KCC2 mod 11*, KCNQ1 block inactive, KCNK9 inh inactive and KCNQ1 pot inactive.
For COc1ccc(-c2nn(-c3ccccc3)cc2/C=N/NC(=O)c2ccc(Br)o2)cc1 the results were hERG protect -14, KCNK3 inh -9.6*, KCC2 mod 1.7, KCNQ1 block 11*, KCNK9 inh -6.7* and KCNQ1 pot inactive.
`CSc1ccc(C(=O)C2CCCN(C(=O)c3nn(C)c(=O)c4ccccc34)C2)cc1` (centres undefined) gave hERG protect -12, KCNK3 inh inactive, KCC2 mod -0.89, KCNQ1 block inactive, KCNK9 inh inactive and KCNQ1 pot inactive.
`O=c1cc(CO)oc(C(Nc2ccccn2)c2ccccc2F)c1O` (centres undefined) gave hERG protect -5, KCNK3 inh inactive, KCC2 mod 0.41, KCNQ1 block inactive, KCNK9 inh inactive and KCNQ1 pot inactive.
For CCCCOc1ccc(C(=O)NNC(=S)NC(=O)CC)cc1 the results were hERG protect -12, KCNK3 inh inactive, KCC2 mod 36*, KCNQ1 block inactive, KCNK9 inh inactive and KCNQ1 pot inactive.
For CCNC(=O)c1ccc(=O)n(Cc2ccc(Cl)cc2Cl)c1 the results were hERG protect -9, KCNK3 inh inactive, KCNQ1 block inactive, KCNK9 inh inactive and KCNQ1 pot inactive.
For CS(=O)(=O)c1cccc(NC(=O)C2CCCN2S(=O)(=O)c2ccc(F)cc2)c1 (centres undefined) the results were hERG protect -3, KCNK3 inh inactive, KCNQ1 block inactive, KCNK9 inh inactive and KCNQ1 pot inactive.
Screening Cc1ccc(NC(=O)COC(=O)CCn2c(C)csc2=O)cc1S(=O)(=O)N1CCOCC1 returned hERG protect -12, KCNK3 inh inactive, KCNQ1 block inactive, KCNK9 inh inactive and KCNQ1 pot inactive.
Screening CNc1oc(-c2cccs2)nc1S(=O)(=O)c1ccccc1 returned hERG protect -8, KCNK3 inh inactive, KCC2 mod -2, KCNQ1 block inactive, KCNK9 inh inactive and KCNQ1 pot inactive.
O=C(CSc1nnc(-c2ccncc2)n1Cc1ccco1)N1c2ccccc2Sc2ccc(Cl)cc21 was read as hERG protect -6, KCNK3 inh inactive, KCC2 mod -1.1, KCNQ1 block inactive, KCNK9 inh -6.6* and KCNQ1 pot inactive.
CC1CCCN(c2ccc(C(=O)Nc3ccc4c(c3)OCO4)cc2[N+](=O)[O-])C1 (centres undefined) was read as hERG protect -7, KCNK3 inh inactive, KCC2 mod -1.2, KCNQ1 block 6*, KCNK9 inh inactive and KCNQ1 pot inactive.
Cc1ccc2nc(C)c(CN3CCN(c4ccc([N+](=O)[O-])cc4Cl)CC3)n2c1 was read as hERG protect -17, KCNK3 inh inactive, KCNQ1 block 9*, KCNK9 inh inactive and KCNQ1 pot inactive.
Screening Cc1c(/C=N/NC(=O)c2cccs2)c2ccccc2n1Cc1ccccc1Cl returned hERG protect -8, KCNK3 inh -9.3*, KCC2 mod 0.69, KCNQ1 block inactive, KCNK9 inh -7.7* and KCNQ1 pot inactive.
For CCOC(=O)c1sc(=NC(=O)c2cccc(C)c2)n(C)c1C the results were hERG protect 5.7*, KCNK3 inh inactive, KCC2 mod 1.8, KCNQ1 block inactive, KCNK9 inh inactive and KCNQ1 pot inactive.
Screening COc1ccc(OC)c(S(=O)(=O)N2CCN(c3ccccc3)CC2)c1 returned hERG protect -11, KCNK3 inh inactive, KCNQ1 block inactive, KCNK9 inh inactive and KCNQ1 pot inactive.
For O=C1CCCN1CCCNC(=S)Nc1ccc(Cl)cc1Cl the results were hERG protect -13, KCNK3 inh inactive, KCC2 mod 0.32, KCNQ1 block inactive, KCNK9 inh inactive and KCNQ1 pot inactive.
For COC(=O)C(C)NC(=O)C1CCCN1S(=O)(=O)c1cc(C)c(Cl)cc1C (centres undefined) the results were hERG protect -6, KCNK3 inh inactive, KCC2 mod -4.3*, KCNQ1 block inactive, KCNK9 inh inactive and KCNQ1 pot inactive.
O=C(N1CCCCC1)N1CCN(c2ccc(Cl)cc2)CC1 was read as hERG protect -1, KCNK3 inh inactive, KCC2 mod -1.1, KCNQ1 block inactive, KCNK9 inh inactive and KCNQ1 pot inactive.
For CCN(C(=O)c1ccco1)c1nc(-c2ccc(OC)cc2)cs1 the results were hERG protect -1, KCNK3 inh inactive, KCNQ1 block inactive, KCNK9 inh inactive and KCNQ1 pot inactive.
